Test results reported in publication PMC3128676 (Angewandte Chemie (International ed. in English), 2011).
Entries after “also recorded” stand apart in the source; their conditions may differ.

Experiments:
[1] = In vivo biodistribution and clearance in CD-1 mice; settings: for β-phase blood half-life (t1/2β): CD-1 mice, 40 pmol/g i.v.; for CBR Bl (bladder) relative to abdominal wall / CBR He/Lu (heart/lungs) relative to abdominal wall / CBR In (intestine) relative to abdominal wall / CBR Li (liver) relative to abdominal wall / CBR Re (rectum) relative to abdominal wall / CBR Sk/Mu (skin/muscle) relative to abdominal wall / CBR Sp (spleen) relative to abdominal wall / Carcass (retention) / Eliminated (from the body into urine): Mouse; for CBR Bl (bladder) relative to abdominal wall / CBR He/Lu (heart/lungs) relative to abdominal wall / CBR In (intestine) relative to abdominal wall / CBR Li (liver) relative to abdominal wall / CBR Re (rectum) relative to abdominal wall / CBR Sk/Mu (skin/muscle) relative to abdominal wall / CBR Sp (spleen) relative to abdominal wall / Carcass (retention) / Eliminated (from the body into urine) / Uptake in intestine / Uptake in kidneys / Uptake in liver: 4 h postinjection; for Route of elimination (renal clearance), in words: mice, 4 h; for half-life: blood; for half-life / tissue uptake at 4 h: 40 pmol/g
Summary of the method: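 CD-1 male mice (25 to 30 g) received 40 pmol/g fluorophore in saline i.v. and were imaged with the FLARE system on surgically exposed organs. Excitation was 14 mW/cm2 of 745–779 nm-filtered light, with emission through an 800–848 nm bandpass and exposure and normalization held constant. ROI fluorescence and background gave CBR = (FL–BG)/BG, scored against abdominal wall. N = 5, mean ± S.D.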

[2] = In vivo biodistribution and clearance in SD rats; design: species or system Sprague-Dawley (SD) rats; settings: Rat, 4 h postinjection
Summary of the method: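 Sprague-Dawley male rats (250 to 300 g) received 40 pmol/g fluorophore in saline i.v. and were imaged with the FLARE system on surgically exposed organs. Excitation was 14 mW/cm2 of 745–779 nm light, with emission through an 800–848 nm bandpass and exposure held constant. CBR = (FL–BG)/BG was scored relative to abdominal wall. N = 5.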

[3] = Stability in warm serum; assay type: in vitro ADME, bovine; settings: 100% FBS, up to 4 h
[4] = Optical property measurements in 100% FBS at 37°C; assay type: physicochemical; settings: for Stokes Shift / λem / λexc / ε (extinction coefficient) / Φ (fluorescence quantum yield): 100% FBS; for ε (extinction coefficient): 50 mM HEPES pH 7.4, 37°C; for Φ (fluorescence quantum yield): ICG in DMSO as standard
Summary of the method: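 Spectra were taken at 37°C in 100% FBS buffered with 50 mM HEPES, pH 7.4, on fiberoptic absorbance (200–1100 nm) and fluorescence (350–1000 nm) spectrometers. Excitation was a 770 nm laser diode set to 8 mW. […] Dyes available only as NHS ester were first hydrolysed to acid in 50 mM borate, pH 9.0, for 3 h.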

[5] = tested on: serum proteins; assay type: in vitro ADME, bovine; settings: 4 h incubation in 100% FBS
[6] = in dimethyl sulfoxide; cited from earlier work

## IRDye™800-RS carboxylic acid [RS800]
[1]
  β-phase blood half-life (t1/2β): 11.2 min
  CBR Bl (bladder) relative to abdominal wall: ++ (++, 2 to 5)
  CBR He/Lu (heart/lungs) relative to abdominal wall: – (–, 0 to 1)
  CBR In (intestine) relative to abdominal wall: ++ (++, 2 to 5)
  CBR Li (liver) relative to abdominal wall: – (–, 0 to 1)
  CBR Re (rectum) relative to abdominal wall: +++ (+++, > 5)
  CBR Sk/Mu (skin/muscle) relative to abdominal wall: – (–, 0 to 1)
  CBR Sp (spleen) relative to abdominal wall: – (–, 0 to 1)
  Carcass (retention): 79.0 ± 4.1 %ID
  Eliminated (from the body into urine): 15.5 ± 1.2 %ID
[1]; approximate, discussion statement
  Renal filtration / renal excretion: ≈ 20%
[2]
  CBR Bl (bladder) relative to abdominal wall: – (–, 0 to 1)
  CBR He/Lu (heart/lungs) relative to abdominal wall: – (–, 0 to 1)
  CBR In (intestine) relative to abdominal wall: +++ (+++, > 5)
  CBR Li (liver) relative to abdominal wall: – (–, 0 to 1)
  CBR Re (rectum) relative to abdominal wall: ++ (++, 2 to 5)
  CBR Sk/Mu (skin/muscle) relative to abdominal wall: – (–, 0 to 1)
  CBR Sp (spleen) relative to abdominal wall: – (–, 0 to 1)
[3]
  Decomposition: 4.4%
[4]
  Stokes Shift: 16 nm
  λem: 800 nm
  λexc: 784 nm
  ε (extinction coefficient): 240,000 M^-1cm^-1
  Φ (fluorescence quantum yield): 16.9%

## CC1(C)C(/C=C/C2=C(Oc3ccc(CCC(=O)O)cc3)C(=C/C=C3/N(CCC[N+](C)(C)C)c4ccc(S(=O)(=O)O)cc4C3(C)C)/CCC2)=[N+](CCC[N+](C)(C)C)c2ccc(S(=O)(=O)O)cc21 [ZW800-1]
[1]; 1 h post-injection
  Found in urine: 51.3 ± 9.7 %ID
[1]
  Uptake in intestine: 0.7 ± 0.4 %ID/g
  Uptake in kidneys: 9.8 ± 2.2 %ID/g
  Uptake in liver: 0.9 ± 0.1 %ID/g
  β-phase blood half-life (t1/2β): 15.1 min
  CBR Bl (bladder) relative to abdominal wall: +++ (+++, > 5)
  CBR He/Lu (heart/lungs) relative to abdominal wall: – (–, 0 to 1)
  CBR In (intestine) relative to abdominal wall: – (–, 0 to 1)
  CBR Li (liver) relative to abdominal wall: – (–, 0 to 1)
  CBR Re (rectum) relative to abdominal wall: – (–, 0 to 1)
  CBR Sk/Mu (skin/muscle) relative to abdominal wall: – (–, 0 to 1)
  CBR Sp (spleen) relative to abdominal wall: – (–, 0 to 1)
  Carcass (retention): 12.4 ± 3.4 %ID
  Eliminated (from the body into urine): 86.0 ± 15.4 %ID
  Route of elimination (renal clearance), in words: exclusively cleared by the kidneys; also recorded: mostly renally cleared
[2]
  CBR Bl (bladder) relative to abdominal wall: +++ (+++, > 5)
  CBR He/Lu (heart/lungs) relative to abdominal wall: – (–, 0 to 1)
  CBR In (intestine) relative to abdominal wall: – (–, 0 to 1)
  CBR Li (liver) relative to abdominal wall: – (–, 0 to 1)
  CBR Re (rectum) relative to abdominal wall: – (–, 0 to 1)
  CBR Sk/Mu (skin/muscle) relative to abdominal wall: – (–, 0 to 1)
  CBR Sp (spleen) relative to abdominal wall: – (–, 0 to 1)
[2]; not measured directly
  Carcass (retention): 14.8 ± 6.5 %ID
  Eliminated: 83.4 ± 15.9 %ID
[3]
  Decomposition: 5.5%
[4]
  Stokes Shift: 16 nm
  λem: 788 nm
  λexc: 772 nm
  ε (extinction coefficient): 249,000 M^-1cm^-1
  Φ (fluorescence quantum yield): 15.1%
[4]; in serum
  Product of extinction coefficient and quantum yield in serum, relative to ICG: over 3 fold
[5]
  Serum protein binding (HD shift by GFC): does not exhibit protein binding; also recorded: no serum protein binding; also recorded: did not adsorb to serum proteins

## CC1(C)C(/C=C/C=C/C=C/C=C2\N(CCCCS(=O)(=O)O)c3ccc4ccccc4c3C2(C)C)=[N+](CCCCS(=O)(=O)[O-])c2ccc3ccccc3c21 [ICG, indocyanine green]
[1]
  CBR Bl (bladder) relative to abdominal wall: – (–, 0 to 1)
  CBR He/Lu (heart/lungs) relative to abdominal wall: – (–, 0 to 1)
  CBR In (intestine) relative to abdominal wall: +++ (+++, > 5)
  CBR Li (liver) relative to abdominal wall: ++ (++, 2 to 5)
  CBR Re (rectum) relative to abdominal wall: + (+, 1 to 2)
  CBR Sk/Mu (skin/muscle) relative to abdominal wall: – (–, 0 to 1)
  CBR Sp (spleen) relative to abdominal wall: – (–, 0 to 1)
  Carcass (retention): 97.1 ± 9.4 %ID
  Eliminated (from the body into urine): 2.2 ± 0.9 %ID
  Route of elimination (renal clearance), in words: undetectable in urine
[1]; male, CD-1, mouse, iv
  half-life: 3.6 min
[1]; male, CD-1, mouse, intestine, intravenous
  tissue uptake at 4 h: 62 ± 6.6 %ID/g
[1]; male, CD-1, mouse, kidneys, intravenous
  tissue uptake at 4 h: 5.9 ± 1 %ID/g
[1]; male, CD-1, mouse, liver, intravenous
  tissue uptake at 4 h: 27.1 ± 0.5 %ID/g
[1]; mouse, intravenous
  half-life: 2 to 5 min
[6]
  Φ (fluorescence quantum yield) of calibration standard: 13%
[2]
  CBR Bl (bladder) relative to abdominal wall: – (–, 0 to 1)
  CBR He/Lu (heart/lungs) relative to abdominal wall: – (–, 0 to 1)
  CBR In (intestine) relative to abdominal wall: +++ (+++, > 5)
  CBR Li (liver) relative to abdominal wall: ++ (++, 2 to 5)
  CBR Re (rectum) relative to abdominal wall: + (+, 1 to 2)
  CBR Sk/Mu (skin/muscle) relative to abdominal wall: – (–, 0 to 1)
  CBR Sp (spleen) relative to abdominal wall: – (–, 0 to 1)
[3]
  Decomposition: 5.9%
[4]
  Stokes Shift: 15 nm
  λem: 822 nm
  λexc: 807 nm
  ε (extinction coefficient): 121,000 M^-1cm^-1
  Φ (fluorescence quantum yield): 9.3%
[5]
  Serum protein binding (HD shift by GFC): significant HD shift

## CC1(C)C(=CC=C2CCCC(C=CC3=[N+](CCCCCC(=O)[O-])c4ccc(S(=O)(=O)[O-])cc4C3(C)C)=C2Oc2ccc(S(=O)(=O)[O-])cc2)N(CCCCS(=O)(=O)[O-])c2ccc(S(=O)(=O)[O-])cc21.[Na+].[Na+].[Na+].[Na+] [CW800, IRDye™800-CW carboxylic acid]
[1]
  Uptake in intestine: 28.5 ± 7.0 %ID/g
  Uptake in kidneys: 7.3 ± 1.3 %ID/g
  Uptake in liver: 11.4 ± 0.8 %ID/g
  β-phase blood half-life (t1/2β): 18.5 min
  CBR Bl (bladder) relative to abdominal wall: +++ (+++, > 5)
  CBR He/Lu (heart/lungs) relative to abdominal wall: – (–, 0 to 1)
  CBR In (intestine) relative to abdominal wall: +++ (+++, > 5)
  CBR Li (liver) relative to abdominal wall: – (–, 0 to 1)
  CBR Re (rectum) relative to abdominal wall: ++ (++, 2 to 5)
  CBR Sk/Mu (skin/muscle) relative to abdominal wall: + (+, 1 to 2)
  CBR Sp (spleen) relative to abdominal wall: – (–, 0 to 1)
  Carcass (retention): 52.4 ± 9.6 %ID
  Eliminated (from the body into urine): 44.0 ± 4.6 %ID
[2]
  CBR Bl (bladder) relative to abdominal wall: +++ (+++, > 5)
  CBR He/Lu (heart/lungs) relative to abdominal wall: – (–, 0 to 1)
  CBR In (intestine) relative to abdominal wall: +++ (+++, > 5)
  CBR Li (liver) relative to abdominal wall: + (+, 1 to 2)
  CBR Re (rectum) relative to abdominal wall: + (+, 1 to 2)
  CBR Sk/Mu (skin/muscle) relative to abdominal wall: + (+, 1 to 2)
  CBR Sp (spleen) relative to abdominal wall: – (–, 0 to 1)
[3]
  Decomposition: 4.0%
[4]
  Stokes Shift: 14 nm
  λem: 800 nm
  λexc: 786 nm
  ε (extinction coefficient): 237,000 M^-1cm^-1
  Φ (fluorescence quantum yield): 14.2%
